Measured values: ChEMBL document CHEMBL3745705, “Discovery of Oral VEGFR-2 Inhibitors with Prolonged Ocular Retention That Are Efficacious in Models of Wet Age-Related Macular Degeneration” (J Med Chem, 2015)
≈ marks a conversion by molar mass, not a printed value.

Columns and labels:
[1] = Aqueous solubility of the compound at pH 6.8; conditions: aqueous medium
[2] = organism: Mus musculus; experiment: animal or person; conditions: C57BL/6, po, read-out: INH
[3] = test system: Mus musculus; experiment: Antiangiogenic activity in po dosed C57BL/6 mouse laser-induced choroidal neovascularization assessed as inhibition of neovascular lesion formation administered qd for 6 days measured on day 7 by microscopic analysis; format: functional; conditions: C57BL/6, po
[4] = molecular target: Voltage-gated inwardly rectifying potassium channel KCNH2 (Homo sapiens, UniProt Q12809); experiment: Inhibition of human ERG channel by automated Q-patch assay
[5] = test system: Rattus norvegicus; experiment: Antiangiogenic activity in po dosed Brown Norway rat laser-induced choroidal neovascularization model assessed as inhibition of neovascular lesion formation administered qd for 14 days by microscopic analysis; format: functional; conditions: 336 h
Outline: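 Male Brown Norway rats, about 12 weeks old, dosed by oral gavage starting about 1 h before laser. Lesions were made under ketamine/xylazine i.p. (40–80 / 5–10 mg/kg) with 532 nm laser pulses (30 ms, 190 mW, 200 µm spot), about 4 lesions per eye and 10 rats per group. Vessels were labelled with i.v. 2,000 kD FITC dextran, eyes fixed in 4% paraformaldehyde, and CNV area measured blinded.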

[6] = test system: Plasma; experiment: Dose normalized AUC (0 to 24 hrs) in Brown Norway rat plasma at 2 mg/kg, po; format: ADME, organism-based; conditions: in vivo
[7] = Dose normalized AUC (0 to 24 hrs) in Brown Norway rat retina at 2 mg/kg, po; format: ADME, organism-based; conditions: in vivo
[8] = Dose normalized AUC (0 to 24 hrs) in Brown Norway rat posteior eye cup at 2 mg/kg, po; format: ADME, organism-based; conditions: in vivo
[9] = test system: Plasma; experiment: Dose normalized Cmax in Brown Norway rat plasma at 2 mg/kg, po; format: ADME, organism-based; conditions: in vivo
Outline: (§1)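 Single oral dose to three-month-old Brown Norway rats as a suspension in 0.5% MC/0.1% tween 80, WFI. Retina, posterior eye cup (RPE/choroid/sclera) and plasma collected from 2 rats per time point up to 144 h. Tissues homogenized, plasma proteins precipitated, drug quantified by LC-MS/MS.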

[10] = Dose normalized Cmax in Brown Norway rat retina at 2 mg/kg, po; format: ADME, organism-based; conditions: in vivo; outline: as §1
[11] = Dose normalized Cmax in Brown Norway rat posteior eye cup at 2 mg/kg, po; format: ADME, organism-based; conditions: in vivo; outline: as §1
[12] = test system: Plasma; experiment: Dose normalized plasma concentration in Brown Norway rat plasma at 2 mg/kg, po measured at 24 hrs by LC-MS/MS analysis; format: ADME, organism-based; conditions: in vivo; outline: as §1
[13] = Dose normalized drug uptake in Brown Norway rat retina at 2 mg/kg, po by LC-MS/MS analysis; format: ADME, organism-based; conditions: in vivo; outline: as §1
[14] = test system: Rattus norvegicus; experiment: AUC (0 to 8 hrs) in Brown Norway rat at 3 mg/kg, po by LC-MS/MS analysis; format: ADME, organism-based; set-up: dose 3 mg/kg, time < 8 hr, route oral; conditions: in vivo
[15] = Volume of distribution at steady state in Brown Norway rat at 3 mg/kg, po or 1 mg/kg, iv by LC-MS/MS analysis; format: ADME, organism-based; conditions: in vivo, read-out: Vdss
[16] = Half life in Brown Norway rat at 3 mg/kg, po or 1 mg/kg, iv by LC-MS/MS analysis; format: ADME, organism-based; conditions: in vivo
[17] = Cmax in Brown Norway rat at 3 mg/kg, po or 1 mg/kg, iv by LC-MS/MS analysis; format: ADME, organism-based; conditions: in vivo
[18] = test system: Rattus norvegicus; experiment: Oral bioavailability in Brown Norway rat at 3 mg/kg by LC-MS/MS analysis; format: ADME, organism-based; conditions: in vivo
[19] = Drug uptake in Brown Norway rat posteior eye cup at 2 mg/kg, po; format: ADME, organism-based; conditions: in vivo; outline: as §1

Sequence of Voltage-gated inwardly rectifying potassium channel KCNH2 (Q12809 whole entry): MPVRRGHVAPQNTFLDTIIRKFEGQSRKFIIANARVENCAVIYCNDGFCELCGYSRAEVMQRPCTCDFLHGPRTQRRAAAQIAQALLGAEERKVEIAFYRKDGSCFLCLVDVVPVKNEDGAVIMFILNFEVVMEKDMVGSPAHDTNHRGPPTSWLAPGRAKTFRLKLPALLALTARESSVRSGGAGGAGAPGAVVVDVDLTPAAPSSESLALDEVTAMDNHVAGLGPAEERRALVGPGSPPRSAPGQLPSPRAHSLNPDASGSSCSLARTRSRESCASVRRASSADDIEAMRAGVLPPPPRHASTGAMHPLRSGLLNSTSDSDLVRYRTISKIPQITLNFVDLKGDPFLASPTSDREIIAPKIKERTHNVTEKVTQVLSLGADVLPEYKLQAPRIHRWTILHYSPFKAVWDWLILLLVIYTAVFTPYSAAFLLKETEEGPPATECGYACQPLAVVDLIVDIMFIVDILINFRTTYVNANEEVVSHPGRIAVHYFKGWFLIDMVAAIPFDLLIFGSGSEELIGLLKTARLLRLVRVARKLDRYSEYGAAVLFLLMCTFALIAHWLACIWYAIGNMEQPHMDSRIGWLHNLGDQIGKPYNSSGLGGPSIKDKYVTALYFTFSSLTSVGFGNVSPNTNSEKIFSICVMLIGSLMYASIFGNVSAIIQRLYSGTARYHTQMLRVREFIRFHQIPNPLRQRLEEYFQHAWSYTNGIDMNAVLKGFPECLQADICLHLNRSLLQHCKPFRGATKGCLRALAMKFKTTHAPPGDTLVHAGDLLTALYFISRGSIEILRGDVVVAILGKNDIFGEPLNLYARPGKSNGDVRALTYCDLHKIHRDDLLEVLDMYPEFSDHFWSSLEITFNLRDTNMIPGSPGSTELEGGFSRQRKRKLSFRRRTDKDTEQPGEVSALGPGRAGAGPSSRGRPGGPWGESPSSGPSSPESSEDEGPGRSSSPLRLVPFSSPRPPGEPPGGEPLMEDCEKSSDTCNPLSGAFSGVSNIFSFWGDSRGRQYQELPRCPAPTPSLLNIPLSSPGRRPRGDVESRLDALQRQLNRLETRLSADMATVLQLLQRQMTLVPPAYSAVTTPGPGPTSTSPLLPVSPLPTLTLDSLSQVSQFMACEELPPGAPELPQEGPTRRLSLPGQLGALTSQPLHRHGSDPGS

SMILES	solubility [1]	inhibition in vivo at 10 mg/kg [2]	other results
CC(C)(C)c1cc(NC(=O)n2ccc3cc(Oc4ncnc5c4CNC5)ccc32)no1	20 µM (≈ 8.37 µg/mL)	83%	–
CNCc1cc(Oc2ccc3c(ccn3C(=O)Nc3cccc(C(F)(F)F)c3)c2)ncn1	64 µM (≈ 28.3 µg/mL)	67%	–
CC1(c2cc(NC(=O)n3ccc4cc(Oc5ncnc6c5CNC6)ccc43)n[nH]2)CC1	489 µM (≈ 203 µg/mL)	43%	–
C[C@H]1Cc2c(ncnc2Oc2ccc3c(ccn3C(=O)Nc3cccc(C(F)(F)F)c3)c2)CN1	–	96%	ED50 [3]: 3.6 mg/kg; ED90 [3]: 8.5 mg/kg
CNCc1cc(Oc2ccc3c(ccn3C(=O)Nc3ccc(F)c(C(F)(F)F)c3)c2)ncn1	–	92%	–
O=C(Nc1cccc(C(F)(F)F)c1)n1ccc2cc(Oc3ncnc4c3CNC4)ccc21	–	68%	ED50 [3]: 6.9 mg/kg; ED90 [3]: 31 mg/kg
Nc1cc(Oc2ccc3c(ccn3C(=O)Nc3cccc(C(F)(F)F)c3)c2)ncn1	< 5 µM	44%	–
CC(=O)N1CCc2c(ncnc2Oc2ccc3c(ccn3C(=O)Nc3cccc(C(F)(F)F)c3)c2)C1	–	0%	–
O=C(Nc1cc(C2CC2)on1)n1ccc2cc(Oc3ncnc4c3CNC4)ccc21	110 µM (≈ 44.3 µg/mL)	98%	IC50 [4]: > 30 µM; ED50 [3]: 1.8 mg/kg; ED90 [3]: 4.8 mg/kg; ED50 [5]: 0.7 mg/kg; ED90 [5]: 2.7 mg/kg; AUC/dose [6]: 15014 nM·h/mg/kg; AUC/dose [7]: 2692 nM·h/mg/kg; AUC/dose [8]: 92954 nM·h/mg/kg; Cmax/dose [9]: 3225 nM/mg/kg; Cmax/dose [10]: 337 nM/mg/kg; Cmax/dose [11]: 5293 nM/mg/kg; Cp/dose [12]: 6 nM/mg/kg; Druguptake/dose [13]: 65 nM/mg/kg; AUC [14]: 29.4 µM·h; Vd [15]: 0.5 L/kg; half-life [16]: 1.2 h; Cmax [17]: 11 µM; F [18]: 100%; Druguptake/dose [19]: 3344 nM/mg/kg
C[C@@H]1Cc2c(ncnc2Oc2ccc3c(ccn3C(=O)Nc3cccc(C(F)(F)F)c3)c2)CN1	–	58%	–
Cc1cncc(NC(=O)n2ccc3cc(Oc4ncnc5c4CCNC5)ccc32)c1	190 µM (≈ 76.1 µg/mL)	–	–
C[C@H]1NCc2ncnc(Oc3ccc4c(ccn4C(=O)Nc4cccc(C(F)(F)F)c4)c3)c21	–	0%	–
O=C(Nc1cccc(C(F)(F)F)c1)n1ccc2cc(Oc3ncnc4c3CCNC4)ccc21	84 µM (≈ 38.1 µg/mL)	87%	–
CC(C)c1cc(NC(=O)n2ccc3cc(Oc4ncnc5c4CCNC5)ccc32)n[nH]1	833 µM (≈ 348 µg/mL)	0%	–
CCN1CCc2c(ncnc2Oc2ccc3c(ccn3C(=O)Nc3cccc(C(F)(F)F)c3)c2)C1	< 5 µM	81%	–
